Published values collected from several papers.
Compare with care: the assays were run in different laboratories.
Target: Serine/threonine-protein kinase Nek9 (NEK9, Homo sapiens, UniProt Q8TD19)
One construct used (Q8TD19 1-979): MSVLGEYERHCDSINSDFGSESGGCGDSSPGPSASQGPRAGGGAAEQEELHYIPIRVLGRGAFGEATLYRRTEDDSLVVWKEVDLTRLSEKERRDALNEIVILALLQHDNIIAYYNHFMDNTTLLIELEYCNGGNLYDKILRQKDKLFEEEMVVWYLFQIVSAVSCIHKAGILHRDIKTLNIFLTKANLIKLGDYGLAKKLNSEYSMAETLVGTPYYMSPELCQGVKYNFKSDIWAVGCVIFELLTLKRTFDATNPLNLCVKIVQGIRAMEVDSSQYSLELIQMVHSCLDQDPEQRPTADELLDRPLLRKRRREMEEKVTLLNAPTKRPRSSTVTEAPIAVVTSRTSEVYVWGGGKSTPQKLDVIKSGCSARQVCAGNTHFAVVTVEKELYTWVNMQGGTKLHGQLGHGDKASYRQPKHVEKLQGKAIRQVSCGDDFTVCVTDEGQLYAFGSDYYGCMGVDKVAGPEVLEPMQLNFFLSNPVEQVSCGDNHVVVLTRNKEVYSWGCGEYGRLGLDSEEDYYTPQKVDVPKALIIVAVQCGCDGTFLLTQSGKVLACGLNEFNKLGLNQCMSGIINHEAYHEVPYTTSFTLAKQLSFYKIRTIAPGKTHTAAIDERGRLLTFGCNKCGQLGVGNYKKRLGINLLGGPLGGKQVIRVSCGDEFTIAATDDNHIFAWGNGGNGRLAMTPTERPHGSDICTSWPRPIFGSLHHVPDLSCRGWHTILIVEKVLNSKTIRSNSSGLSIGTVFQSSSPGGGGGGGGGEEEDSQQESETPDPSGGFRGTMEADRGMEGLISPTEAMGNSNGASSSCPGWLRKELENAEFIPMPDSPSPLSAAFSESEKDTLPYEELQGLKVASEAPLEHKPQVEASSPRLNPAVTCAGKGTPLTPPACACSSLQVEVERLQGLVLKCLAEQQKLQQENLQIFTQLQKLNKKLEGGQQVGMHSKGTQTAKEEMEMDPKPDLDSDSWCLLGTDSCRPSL

SMILES	read-out	mode	technique	cell line	concentration	endpoint	result
Nc1ncc(-c2nc(N3CCOCC3)nc(N3CCOCC3)n2)c(C(F)F)n1	binding	–	competition with immobilised ligand	–	10 µM	remaining binding	92%
O=c1[nH]c2ccccc2n1C1CCN(Cc2ccc(-c3[nH]c4cc5ncnc5cc4nc3-c3ccccc3)cc2)CC1	cell-free assay	–	–	–	0.5 µM	remaining signal	99.2%
Cn1cc(-c2cc(F)cc(N3CCn4c(cc5c4CCCC5)C3=O)c2CO)cc(Nc2ccc(N3CCN(C4COC4)CC3)cn2)c1=O	enzyme activity	inhibitor	–	–	0.1 µM	inhibition	6%
CCN1CCN(Cc2ccc(NC(=O)c3ccc(C)c(Oc4ccnc5[nH]ccc45)c3)cc2C(F)(F)F)CC1	target engagement in cells	inhibitor	chemoproteomics	Huh-7	10 µM	inhibition	-10.9%
CC(C)(C)c1cc(C=C(C#N)C#N)cc(Br)c1O	enzyme activity	inhibitor	–	–	0.5 µM	remaining activity	103%
Cn1cc(-c2cccc(N3CCc4c(sc5c4CC(C)(C)C5)C3=O)c2CO)cc(Nc2ccncn2)c1=O	enzyme activity	inhibitor	–	–	1 µM	inhibition	-1%
Cn1cncc1[C@](O)(COc1ccc(C#N)cc1-c1ccc(OC(F)(F)F)cc1)c1ccc(C#N)cc1	cell-free assay	–	competition with immobilised ligand	–	1 µM	remaining binding	72%
COc1ncccc1-c1cnn2ccc(N3CCN(C(=O)OC(C)C)CC3)nc12	binding	–	competition with immobilised ligand	–	1 µM	remaining binding	100%
